In ChEMBL document CHEMBL4422683, “Synthesis of 2-,4,-6-, and/or 7-substituted quinoline derivatives as human dihydroorotate dehydrogenase (hDHODH) inhibitors and anticancer agents: 3D QSAR-assisted design” (Bioorg Med Chem Lett, 2019):
pIC50: −log10 of the molar value.

Columns and labels:
HT-29 = assay: Antiproliferative activity against human HT-29 cells after 48 hrs by MTT assay; assay type: functional, cell-based; conditions: HT-29, 48 h
Procedure, shortened: (§1)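 MTT antiproliferative screen on human colorectal adenocarcinoma HT-29 and breast cancer MDA-MB-231 cells. Cell growth inhibition IC50 was read from the dose-response curve.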

[1] = molecular target: Dihydroorotate dehydrogenase (quinone), mitochondrial (Homo sapiens, UniProt Q02127); assay: Inhibition of human recombinant N-terminal His-tagged DHODH (31 to 395 residues) expressed in Escherichia coli using DHO as substrate measured after 20 mins by DCPI dye-based assay
Sequence of Dihydroorotate dehydrogenase (quinone), mitochondrial (Q02127 whole entry, the tested form may be a part): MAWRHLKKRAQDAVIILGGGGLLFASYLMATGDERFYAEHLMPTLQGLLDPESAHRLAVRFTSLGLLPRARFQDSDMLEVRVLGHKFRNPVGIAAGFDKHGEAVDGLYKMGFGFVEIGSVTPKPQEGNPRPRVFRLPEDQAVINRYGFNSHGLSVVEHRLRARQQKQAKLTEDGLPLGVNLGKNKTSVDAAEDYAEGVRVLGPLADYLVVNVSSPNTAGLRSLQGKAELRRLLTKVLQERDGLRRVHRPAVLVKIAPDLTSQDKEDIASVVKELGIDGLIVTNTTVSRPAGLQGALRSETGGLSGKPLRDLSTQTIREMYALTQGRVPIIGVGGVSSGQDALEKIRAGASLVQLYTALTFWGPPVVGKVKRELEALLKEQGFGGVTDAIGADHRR

MDA-MB-231 = assay: Antiproliferative activity against human MDA-MB-231 cells after 48 hrs by MTT assay; assay type: functional, cell-based; conditions: MDA-MB-231, 48 h; procedure, shortened: as §1

| pIC50 (HT-29) | pIC50 [1] | pIC50 (MDA-MB-231) | Compound |
| --- | --- | --- | --- |
| 4.31 | 5.13 | < 4.00 | O=C(OCc1ccccc1)c1cc(-c2ccc(Cl)cc2)nc2cc(Cl)c(Cl)cc12 |
| < 4.00 | – | < 4.00 | COc1ccc(-c2cc(COCc3ccccc3)c3cc(C)ccc3n2)cc1 |
| < 4.00 | 4.81 | < 4.00 | COc1ccc(-c2cc(COCc3ccccc3)c3cc(Cl)c(Cl)cc3n2)cc1 |
| < 4.00 | – | < 4.00 | Cc1ccc2nc(-c3ccc(Cl)cc3)cc(COCc3ccccc3)c2c1 |
| 4.37 | 5.48 | 4.41 | COc1ccc(-c2cc(C(=O)OCc3ccccc3)c3cc(Cl)c(Cl)cc3n2)cc1 |
| 4.84 | – | 4.88 | CC(=O)O[C@H]1C(=O)[C@@]2(C)[C@H]([C@H](OC(=O)c3ccccc3)[C@]3(O)C[C@H](OC(=O)[C@H](O)[C@@H](NC(=O)c4ccccc4)c4ccccc4)C(C)=C1C3(C)C)[C@]1(OC(C)=O)CO[C@@H]1C[C@@H]2O [PACLITAXEL] |

Continued, compound first:

| Compound | pIC50 (HT-29) | pIC50 [1] | pIC50 (MDA-MB-231) |
| --- | --- | --- | --- |
| Cc1ccc2nc(-c3ccc(F)cc3)cc(C(=O)OCc3ccccc3)c2c1 | 4.82 | 5.81 | 4.88 |
| COc1ccc(-c2cc(C(=O)OCc3ccccc3)c3cc(C)ccc3n2)cc1 | 4.76 | 5.71 | 4.69 |
| Clc1ccc(-c2cc(COCc3ccccc3)c3cc(Cl)c(Cl)cc3n2)cc1 | 4.78 | 5.91 | < 4.00 |
| Cc1ccc2nc(-c3ccc(F)cc3)cc(COCc3ccccc3)c2c1 | < 4.00 | 4.87 | < 4.00 |
| Cc1ccc2nc(-c3ccc(Cl)cc3)cc(C(=O)OCc3ccccc3)c2c1 | < 4.00 | 5.13 | < 4.00 |
| Cc1c(-c2ccc(-c3ccccc3F)cc2)nc2ccc(F)cc2c1C(=O)O [BREQUINAR SODIUM] | 4.85 | – | 4.90 |
